Published values from different studies.
Protocols differ between the studies behind these lines.

SMILES | target or system | assay | test system | setting | endpoint | result
O=C(C=Cc1ccccc1)Nc1cc(-c2ccnc(N3CCC(O)CC3)c2)ccn1 | – | – | female Sprague-Dawley rat, plasma | intravenous, 5 mg/kg | half-life | 0.47 h
CC(=Nc1ccc(N=Cc2cnccn2)cc1)N(C)C | – | – | male Sprague-Dawley rat, plasma | intravenous, 20 mg/kg | half-life | 1.53 h
CC1(CN)CCN(c2cnc3c(Sc4ccncc4Cl)n[nH]c3n2)CC1 | – | – | male Sprague-Dawley rat, plasma | oral, 10 mg/kg | half-life | 2.47 h
CC1=C(C(=O)OC(C)C)C(c2cccc(O)c2)NC(=S)N1 (stereo not shown) | MCF-10A | cell growth or viability, MTT | – | 50 µM, 96 h | viability | 93%
Nc1ccc(/C=C/C(=O)NCc2cc3cc(-c4ccc(C(=O)N5CCC(F)(F)CC5)cc4)cc(-c4ccc(F)cc4)c3o2)cn1 | – | – | rat, plasma | intravenous, 1 mg/kg | half-life | 5.61 h
COc1cccc2c1C(=O)c1c(O)c3c(c(O)c1C2=O)C[C@@](O)(C(=O)CO)C[C@@H]3O[C@H]1C[C@H](N)[C@H](O)[C@H](C)O1 | K562 | cell growth or viability, MTT | – | 100 µg/mL | viability | 23.9%
N#C[C@@]12C[C@@H]1[C@@H](n1cnc3c(N[C@@H](C4CCC4)C4CC4)nc(I)nc31)[C@H](O)[C@@H]2O | – | – | male Wistar rat, plasma | oral, 1 mg/kg | half-life | 2.2 h
COc1cc(C2NC(=O)NC(C)=C2C(=O)OC(C)C)cc(OC)c1OC (stereo not shown) | MCF-10A | cell growth or viability, MTT | – | 50 µM, 96 h | viability | 92%
O=C1CC[C@H](N2Cc3cc(N4CCN(CC5CCN(c6ccc([C@@H]7c8ccc(O)cc8CC[C@@H]7c7ccccc7)cc6)CC5)CC4)ccc3C2=O)C(=O)N1 | – | – | female Sprague-Dawley rat, plasma | oral, 20 mg/kg, fasted | half-life | 5.24 h
COc1cc(C2NC(=O)NC(C)=C2C(=O)OC(C)C)ccc1OCc1ccccc1 (stereo not shown) | MCF-10A | cell growth or viability, MTT | – | 50 µM, 96 h | viability | 91%
O=C(c1ccc(OCCN2CCCCC2)cc1)c1c(-c2ccc(O)cc2)sc2cc(O)ccc12 | Broad substrate specificity ATP-binding cassette transporter ABCG2 (ABCG2, Homo sapiens, UniProt Q9UNQ0) | transporter uptake, inhibitor | Sf9 | 10 µM, pH 7, cell membranes | inhibition | ~50%
CC1=C(C(=O)OC(C)C)C(c2cccc(O)c2)NC(=O)N1 (stereo not shown) | MCF-10A | cell growth or viability, MTT | – | 50 µM, 96 h | viability | 87%
C/C(=N\c1ccc(O)cc1)c1cc2ccccc2n1C | – | – | male Sprague-Dawley rat, plasma | intravenous, 5 mg/kg, 5 min, single dose | concentration | 173 ng/mL
